From PMC12393906 (Molecular Therapy, 2025)

Tests used:
pancreatic islet cells = assay: Glucose-stimulated insulin secretion and insulin content; type: cell-based, mouse; details: 1 or 5 μM; high glucose (16.7 mM)
Summary of the method: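 Islets were isolated by bile-duct perfusion of type V collagenase (0.45 mg/mL), handpicked and cultured overnight in RPMI/10% FCS. They were exposed 3 h in KRBH (pH 7.4) to 2.8 mM or 16.7 mM glucose, ± vehicle (0.1% DMSO) or 1 or 5 μM test compound. Ten islets per group then had 1 h in low glucose, then 1 h at 37°C under the same conditions, in technical duplicates. Supernatant insulin and acid-ethanol-extracted content were measured by ELISA.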

mouse platelets = assay: Ca2+ mobilization; type: cell-based; details: thrombin, A23187 or thapsigargin
Summary of the method: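 Mouse platelets were preincubated 20 min with vehicle (0.1% DMSO) or test compound, then loaded with FLIPR Ca2+ 5 dye for 30 min at 37°C in the dark. Release was triggered by 0.02 U/mL thrombin, 0.5 μM A23187 or 5 μM thapsigargin, and influx by adding 2 mM CaCl2. Fluorescence was read at ex 485/em 525 nm and reported as area under the curve (RFU).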

C57BL/6 mice [1] = assay: Ex vivo platelet activation after intravenous injection; type: in vivo, mouse; details: iv 0.3 μg/g BW; blood collected 10 min later
Summary of the method: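 C57BL/6 mice (8–12 weeks, both sexes) received iv vehicle (1% DMSO in saline) or test compound at 0.3 μg/g BW. Blood was drawn 10 min later and washed platelets were isolated. Platelets were stimulated with agonist for 5 min at 37°C and stained 15 min for P-selectin and activated αIIbβ3 (JON/A). Flow cytometry read-out was geometric mean fluorescence intensity.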

C57BL/6 mice [2] = assay: Tail bleeding time and hemoglobin content; type: in vivo, mouse; details: iv 0.3 μg/g BW
mouse blood = assay: Flow chamber assay on collagen-coated surfaces under arterial shear; type: cell-based; details: 5 μM, 50 dyne/cm^2
Summary of the method: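 Plates were coated with fibrillar type 1 collagen (100 μg/mL, 1 h, 37°C) and washed with PBS/0.05% BSA. ACD-anticoagulated blood was treated 15 min at 37°C with 0.1% DMSO vehicle or 5 μM test compound, then labelled with 1 μM DiOC6 for 5 min. After adding 6 mM CaCl2 and 3 mM MgCl2, blood was perfused at 50 dyne/cm2 (mouse blood: 2 min). Surface coverage and thrombus volume were measured by epifluorescence.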

C57BL/6 mice [3] = assay: Intravital microscopy, laser-induced cremaster arteriolar injury; type: in vivo, mouse; details: iv 0.3 μg/g BW 10 min before IVM
Summary of the method: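 Male mice (8–12 weeks) were anaesthetised with ketamine/xylazine ip. The cremaster was exteriorised and superfused with 37°C bicarbonate-buffered saline. Vehicle (1% DMSO) or test compound (0.3 μg/g BW) was given iv, and 10 min later DyLight 649 anti-CD42c (0.1 μg/g BW) was given. Laser ablation injured 3–4 arterioles per mouse. Median integrated platelet fluorescence was tracked over time, using […] per group.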

SMILES: O=C(O)c1cc(N2N=C(C(F)(F)F)/C(=C/c3ccc(-c4ccccc4)o3)C2=O)ccc1Cl [EN460]
- insulin secretion or content (pancreatic islet cells): did not reduce insulin secretion or content
- Ca2+ release and influx (mouse platelets; 0.25 or 0.5 μM): no or minimal inhibition
- Ca2+ release and influx (mouse platelets; 1 or 2.5 μM): significantly reduced both Ca^2+ release and influx
- P-selectin exposure and αIIbβ3 integrin activation following thrombin stimulation (ex vivo) (C57BL/6 mice [1]): moderate but significant reduction
- tail bleeding times and blood loss (C57BL/6 mice [2]): did not prolong tail bleeding times or increase blood loss
- surface coverage and volume of platelet thrombi (mouse blood): significantly reduced
- initial platelet adhesion at sites of laser injury (C57BL/6 mice [3]): without affecting initial platelet adhesion
- platelet accumulation at sites of laser injury (C57BL/6 mice [3]): significantly inhibited platelet accumulation
